Experimental data taken from publication PMC7931646 (The Journal of Experimental Medicine, 2021).

Columns and labels:
[1] = test system: Aβ42 and Aβ40 levels in plasma and brain; test: 9-d repeat-dose efficacy in C57BL/6J mice; type: in vivo, mouse; conditions: 10 mg/kg/d for 9 d
[2] = test system: S. typhimurium bacterial strains TA98, TA100, TA1535, TA1537; test: Non-GLP screening; type: cell-based, Salmonella typhimurium; conditions: 5–100 µM, with and without Aroclor-induced rat liver S9
Outline: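 Non-GLP mini-Ames screen using S. typhimurium TA98, TA100, TA1535 and TA1537, with and without Aroclor-induced rat liver S9. Test article was applied at 5–100 µM. Read-out was bacterial growth from reversion of the histidine mutation.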

CYP450 2C9 = CYP450 2C9 (Homo sapiens, UniProt P11712); test: CYP450 inhibition, recombinant isoform; type: in vitro ADME
Sequence of CYP450 2C9 (P11712 whole entry, canonical isoform): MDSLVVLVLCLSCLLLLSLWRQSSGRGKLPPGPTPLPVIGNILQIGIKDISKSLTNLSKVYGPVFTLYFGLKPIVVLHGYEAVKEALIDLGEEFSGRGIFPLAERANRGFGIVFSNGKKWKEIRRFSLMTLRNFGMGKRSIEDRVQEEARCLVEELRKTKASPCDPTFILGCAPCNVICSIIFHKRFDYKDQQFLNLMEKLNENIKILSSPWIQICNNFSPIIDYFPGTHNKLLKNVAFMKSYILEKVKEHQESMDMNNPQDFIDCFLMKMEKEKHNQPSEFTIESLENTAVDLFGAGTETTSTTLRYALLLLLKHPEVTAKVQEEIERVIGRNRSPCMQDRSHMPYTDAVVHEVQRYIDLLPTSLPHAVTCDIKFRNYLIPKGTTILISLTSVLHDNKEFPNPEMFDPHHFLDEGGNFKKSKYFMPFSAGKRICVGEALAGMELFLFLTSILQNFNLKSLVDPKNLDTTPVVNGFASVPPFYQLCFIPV

SMILES: COc1nc(-c2cc(C)c(N[C@@H](C)c3cc(F)cc(F)c3)nn2)ccc1-n1cnc(C)c1 [Compound 2, (S)-N-(1-(3,5-difluorophenyl)ethyl)-6-(6-methoxy-5-(4-methyl-1H-imidazol-1-yl)pyridin-2-yl)-4-methylpyridazin-3-amine]
- elimination of detectable Aβ42 in brain [1]: 100%
- reduction in plasma Aβ42 levels [1]: > 90%
- Ames [2]: Negative
- IC50 (CYP450 2C9): 4.4 µM
